ChEMBL document CHEMBL1140334, “Synthesis and structure-activity relationships of pyrazine-pyridine biheteroaryls as novel, potent, and selective vascular endothelial growth factor receptor-2 inhibitors” (J Med Chem, 2005)
One block for each compound: values may come before it.

Assays:
MRC5 = test: Concentration required to inhibit proliferation of human MRC5 fibroblast cell growth
[1] = target: Glycogen synthase kinase-3 (Homo sapiens, UniProt P49840+P49841); test: Inhibition of glycogen synthase kinase-3; assay type: protein assay
How it was run: (§1)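 Radiometric kinase assay. Conditions varied slightly per kinase. Stopped with PBS/100 mM EDTA, read by scintillation counting. IC50 by linear regression of % inhibition, mean of at least two determinations.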

Casein kinase II = Casein kinase II (Homo sapiens, UniProt P19784+P67870+P68400); test: Inhibition of casein kinase 2; assay type: protein-complex assay; how it was run: as §1
Chain of Casein kinase II (P67870 whole entry): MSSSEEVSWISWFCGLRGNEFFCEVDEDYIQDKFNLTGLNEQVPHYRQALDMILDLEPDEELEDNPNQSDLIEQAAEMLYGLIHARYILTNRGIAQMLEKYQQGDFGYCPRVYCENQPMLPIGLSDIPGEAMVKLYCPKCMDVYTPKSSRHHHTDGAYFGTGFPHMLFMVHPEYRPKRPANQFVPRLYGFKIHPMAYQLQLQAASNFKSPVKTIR
Chain of Casein kinase II (P68400 whole entry): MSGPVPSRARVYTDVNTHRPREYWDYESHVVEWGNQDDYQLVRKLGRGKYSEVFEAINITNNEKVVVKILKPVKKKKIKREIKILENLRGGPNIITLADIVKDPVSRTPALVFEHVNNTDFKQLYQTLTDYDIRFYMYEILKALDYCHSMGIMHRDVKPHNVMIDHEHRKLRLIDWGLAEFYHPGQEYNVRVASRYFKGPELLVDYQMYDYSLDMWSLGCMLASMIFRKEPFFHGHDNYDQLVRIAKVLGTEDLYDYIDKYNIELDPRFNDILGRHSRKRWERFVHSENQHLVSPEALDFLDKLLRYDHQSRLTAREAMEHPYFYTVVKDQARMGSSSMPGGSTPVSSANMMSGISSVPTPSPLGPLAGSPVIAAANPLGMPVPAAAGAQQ
Chain of Casein kinase II (P19784 whole entry): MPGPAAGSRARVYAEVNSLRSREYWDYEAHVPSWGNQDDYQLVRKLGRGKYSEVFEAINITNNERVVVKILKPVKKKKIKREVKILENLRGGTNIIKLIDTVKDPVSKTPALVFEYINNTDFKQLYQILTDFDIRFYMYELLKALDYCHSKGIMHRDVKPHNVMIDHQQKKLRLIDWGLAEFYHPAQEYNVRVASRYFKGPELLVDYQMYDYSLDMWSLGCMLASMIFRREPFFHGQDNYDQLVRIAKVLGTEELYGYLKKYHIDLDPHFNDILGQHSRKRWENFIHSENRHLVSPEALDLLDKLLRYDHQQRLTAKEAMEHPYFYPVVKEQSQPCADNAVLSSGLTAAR

[2] = target: T1, Vascular endothelial growth factor receptor 2 (Homo sapiens, UniProt P35968); test: Inhibition of vascular endothelial growth factor receptor 2; how it was run: as §1
T1 sequence (P35968 whole entry): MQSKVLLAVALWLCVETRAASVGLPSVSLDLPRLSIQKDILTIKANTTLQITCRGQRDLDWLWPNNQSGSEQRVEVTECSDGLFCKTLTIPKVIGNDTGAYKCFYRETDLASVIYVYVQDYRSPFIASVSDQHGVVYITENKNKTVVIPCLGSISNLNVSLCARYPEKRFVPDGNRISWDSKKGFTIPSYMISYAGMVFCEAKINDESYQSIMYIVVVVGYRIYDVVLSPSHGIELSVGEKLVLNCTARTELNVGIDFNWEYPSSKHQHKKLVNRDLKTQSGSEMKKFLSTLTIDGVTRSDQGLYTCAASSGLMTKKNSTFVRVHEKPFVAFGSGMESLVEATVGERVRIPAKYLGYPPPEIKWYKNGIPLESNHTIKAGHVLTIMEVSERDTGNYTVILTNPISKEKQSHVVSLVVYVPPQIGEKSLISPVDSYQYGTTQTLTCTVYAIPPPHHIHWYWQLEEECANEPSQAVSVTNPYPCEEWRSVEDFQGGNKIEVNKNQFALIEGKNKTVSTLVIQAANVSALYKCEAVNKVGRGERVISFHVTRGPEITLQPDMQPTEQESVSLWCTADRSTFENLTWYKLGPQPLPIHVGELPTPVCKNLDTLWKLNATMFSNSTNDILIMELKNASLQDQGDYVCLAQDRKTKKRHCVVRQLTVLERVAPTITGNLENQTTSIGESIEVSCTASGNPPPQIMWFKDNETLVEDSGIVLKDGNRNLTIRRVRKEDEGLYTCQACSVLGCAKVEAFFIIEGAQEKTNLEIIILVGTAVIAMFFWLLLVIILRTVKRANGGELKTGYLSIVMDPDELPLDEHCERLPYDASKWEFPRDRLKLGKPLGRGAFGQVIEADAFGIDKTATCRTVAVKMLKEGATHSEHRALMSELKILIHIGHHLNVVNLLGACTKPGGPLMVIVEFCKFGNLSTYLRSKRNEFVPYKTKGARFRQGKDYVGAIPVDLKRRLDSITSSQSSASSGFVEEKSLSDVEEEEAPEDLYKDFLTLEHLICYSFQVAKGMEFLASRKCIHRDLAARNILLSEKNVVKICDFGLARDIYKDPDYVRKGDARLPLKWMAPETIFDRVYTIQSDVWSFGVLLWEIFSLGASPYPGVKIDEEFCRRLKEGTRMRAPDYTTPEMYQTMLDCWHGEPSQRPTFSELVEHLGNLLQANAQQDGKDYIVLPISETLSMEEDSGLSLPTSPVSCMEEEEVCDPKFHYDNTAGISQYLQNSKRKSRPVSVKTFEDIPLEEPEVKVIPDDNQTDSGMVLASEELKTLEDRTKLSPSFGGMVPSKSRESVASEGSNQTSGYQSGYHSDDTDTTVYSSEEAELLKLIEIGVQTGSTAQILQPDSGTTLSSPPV

[3] = Inhibition of platelet-derived growth factor receptor; how it was run: as §1
HASMC = test: Concentration required to inhibit proliferation of HASMC; settings: Homo sapiens
[4] = target: T1, Vascular endothelial growth factor receptor 2; test: Inhibitory concentration (experimental) against vascular endothelial growth factor receptor 2; how it was run: as §1
A-375 [5] = test: Concentration required to inhibit proliferation of A375 human amelanotic melanoma cell growth
[6] = Inhibition of protein kinase A; how it was run: as §1
[7] = target: Mitogen-activated protein kinase 1 (Homo sapiens, UniProt P28482); test: Inhibition of mitogen-activated protein kinase; how it was run: as §1
Chain of Mitogen-activated protein kinase 1 (P28482 whole entry): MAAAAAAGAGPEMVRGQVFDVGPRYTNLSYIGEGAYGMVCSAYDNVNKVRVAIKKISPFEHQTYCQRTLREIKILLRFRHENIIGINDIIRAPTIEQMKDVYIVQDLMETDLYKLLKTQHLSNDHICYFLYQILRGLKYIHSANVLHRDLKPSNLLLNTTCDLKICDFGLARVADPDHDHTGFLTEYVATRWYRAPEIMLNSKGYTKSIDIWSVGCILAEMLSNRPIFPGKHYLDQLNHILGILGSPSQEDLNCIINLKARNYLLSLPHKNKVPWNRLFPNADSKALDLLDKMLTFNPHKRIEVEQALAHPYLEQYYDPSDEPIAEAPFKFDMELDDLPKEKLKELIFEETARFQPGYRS

HUVEC [8] = test: Concentration inhibiting VEGF stimulated (2 ng/well) HUVE cell proliferation; settings: Homo sapiens
HUVEC [9] = test: Concentration required to inhibit proliferation of HUVEC; settings: Homo sapiens
Insulin receptor = Insulin receptor (Homo sapiens, UniProt P06213); test: Inhibition of insulin Receptor kinase; how it was run: as §1
Chain of Insulin receptor (P06213 28-758 limits assumed): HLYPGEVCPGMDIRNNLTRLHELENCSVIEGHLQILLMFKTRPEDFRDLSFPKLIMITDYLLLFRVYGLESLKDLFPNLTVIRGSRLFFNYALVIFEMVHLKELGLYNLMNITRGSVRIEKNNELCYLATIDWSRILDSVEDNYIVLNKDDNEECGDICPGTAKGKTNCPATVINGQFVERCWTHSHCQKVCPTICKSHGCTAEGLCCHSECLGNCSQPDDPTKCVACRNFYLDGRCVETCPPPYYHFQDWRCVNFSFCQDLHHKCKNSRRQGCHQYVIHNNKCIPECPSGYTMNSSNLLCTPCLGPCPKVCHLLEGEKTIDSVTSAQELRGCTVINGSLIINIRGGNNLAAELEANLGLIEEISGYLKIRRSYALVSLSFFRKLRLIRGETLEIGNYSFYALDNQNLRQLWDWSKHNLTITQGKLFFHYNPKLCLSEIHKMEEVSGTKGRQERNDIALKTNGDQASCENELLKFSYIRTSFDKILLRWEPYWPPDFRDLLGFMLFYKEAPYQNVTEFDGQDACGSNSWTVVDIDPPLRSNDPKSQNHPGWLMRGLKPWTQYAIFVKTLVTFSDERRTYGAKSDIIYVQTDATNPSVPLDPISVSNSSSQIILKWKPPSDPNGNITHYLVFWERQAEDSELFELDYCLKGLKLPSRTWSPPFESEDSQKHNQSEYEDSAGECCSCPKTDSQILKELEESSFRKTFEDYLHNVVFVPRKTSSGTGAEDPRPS
Chain of Insulin receptor (P06213 763-1382 limits assumed): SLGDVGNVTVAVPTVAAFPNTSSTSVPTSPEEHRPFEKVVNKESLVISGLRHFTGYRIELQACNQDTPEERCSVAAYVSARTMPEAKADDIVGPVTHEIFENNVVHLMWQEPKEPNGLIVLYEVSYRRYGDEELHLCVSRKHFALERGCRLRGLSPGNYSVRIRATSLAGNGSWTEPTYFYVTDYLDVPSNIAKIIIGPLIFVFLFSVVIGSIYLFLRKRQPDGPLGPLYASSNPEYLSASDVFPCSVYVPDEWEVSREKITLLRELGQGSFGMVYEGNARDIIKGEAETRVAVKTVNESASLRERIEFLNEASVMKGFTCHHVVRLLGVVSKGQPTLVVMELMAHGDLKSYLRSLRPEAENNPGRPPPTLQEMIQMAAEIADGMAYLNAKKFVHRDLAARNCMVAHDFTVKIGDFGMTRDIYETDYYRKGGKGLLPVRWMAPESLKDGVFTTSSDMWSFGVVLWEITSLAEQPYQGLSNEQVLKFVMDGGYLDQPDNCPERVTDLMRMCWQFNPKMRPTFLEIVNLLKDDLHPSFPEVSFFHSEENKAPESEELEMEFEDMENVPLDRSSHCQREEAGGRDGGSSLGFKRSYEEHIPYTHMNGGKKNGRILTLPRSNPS

Casein kinase I = test: Inhibition of casein kinase 1; assay type: protein assay
HeLa = test: Concentration required to inhibit proliferation of HeLa cell growth; settings: Homo sapiens
HCT-116 = test: Concentration required to inhibit proliferation of human HCT116 colon cancer cell growth
[10] = Inhibition of cyclin-dependent kinase 1 activity; how it was run: as §1
CaM kinase II = CaM kinase II (Homo sapiens, UniProt Q13557+Q13555+Q13554+Q9UQM7); test: Inhibition of calcium/calmodulin-dependent protein kinase type II; assay type: protein assay
[11] = Inhibition of protein kinase C gamma; how it was run: as §1
A-375 [12] = test: The antitumor activity shown by the compound against A375 human melanoma xenografts growing in nude mice (75 mg/kg, i.p.) in terms of mean day of survival; assay type: functional, Mus musculus
How it was run: (§2)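 Female nude mice carried subcutaneous flank implants of 1 mm3 A375 fragments and were pair-matched on day 1 at tumors of 62-126 mg. Dosing was i.p. once daily for 30 days, in 1.5% Pluronic F108 vehicle; the study ended at day 60. Tumor weight was taken as (w2l)/2. Mice were euthanized at 2.0 g, and MDS was derived from calculated time to endpoint.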

A-375 [13] = test: The antitumor activity shown by the compound against A375 human melanoma xenografts growing in nude mice (10 mg/kg, i.p.) in terms of mean day of survival; assay type: functional, Mus musculus; how it was run: as §2
[14] = target: Protein kinase C beta type (Homo sapiens, UniProt P05771); test: Inhibition of protein kinase C beta activity; how it was run: as §1
Chain of Protein kinase C beta type (P05771 whole entry): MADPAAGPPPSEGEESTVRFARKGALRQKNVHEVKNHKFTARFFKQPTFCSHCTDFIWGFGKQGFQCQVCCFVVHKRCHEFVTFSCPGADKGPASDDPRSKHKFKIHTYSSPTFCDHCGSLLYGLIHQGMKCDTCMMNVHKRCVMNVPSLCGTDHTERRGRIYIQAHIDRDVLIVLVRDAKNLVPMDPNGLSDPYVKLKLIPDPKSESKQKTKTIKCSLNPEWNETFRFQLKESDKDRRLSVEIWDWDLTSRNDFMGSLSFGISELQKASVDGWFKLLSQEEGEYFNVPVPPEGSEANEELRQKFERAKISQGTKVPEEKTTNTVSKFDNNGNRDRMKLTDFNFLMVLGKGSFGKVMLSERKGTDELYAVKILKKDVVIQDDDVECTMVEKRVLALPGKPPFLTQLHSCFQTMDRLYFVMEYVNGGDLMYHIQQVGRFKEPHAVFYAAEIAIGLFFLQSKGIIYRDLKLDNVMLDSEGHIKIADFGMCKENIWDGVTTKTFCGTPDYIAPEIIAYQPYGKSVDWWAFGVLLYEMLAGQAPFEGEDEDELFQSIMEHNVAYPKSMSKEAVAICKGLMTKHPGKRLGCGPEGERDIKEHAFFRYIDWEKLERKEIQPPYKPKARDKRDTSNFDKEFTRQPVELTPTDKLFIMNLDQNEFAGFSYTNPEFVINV

[15] = target: Cyclin-dependent kinase 4/cyclin D1 (Homo sapiens, UniProt P11802); test: Inhibition of cyclin dependent kinase 4-cyclinD1; assay type: protein-complex assay; how it was run: as §1

SMILES: Clc1cccc(Nc2cncc(-c3cncc(NCCCc4ccccc4)c3)n2)c1
- IC50 [10]: > 10 µM
- IC50 [2]: 2.28 µM
- IC50 [4]: 2.29 µM

SMILES: O=C(COc1ccccc1)Nc1cncc(-c2cncc(Nc3cccc(Cl)c3)n2)c1
- IC50 [10]: > 10 µM
- IC50 [2]: > 10 µM

SMILES: COCCC(=O)Nc1cncc(-c2cncc(Nc3cccc(Cl)c3)n2)c1
- IC50 [10]: > 10 µM
- IC50 [2]: 0.593 µM
- IC50 [4]: 0.589 µM

SMILES: O=C(COCc1ccccc1)Nc1cncc(-c2cncc(Nc3cccc(Cl)c3)n2)c1
- IC50 [10]: > 10 µM
- IC50 [2]: > 10 µM

SMILES: OCCCNc1cnc(Cl)c(-c2cncc(Nc3cccc(Cl)c3)n2)c1
- IC50 [10]: > 10 µM
- IC50 [2]: > 10 µM

SMILES: OCCCCNc1cncc(-c2cncc(Nc3cccc(Cl)c3)n2)c1
- IC50 (CaM kinase II): > 10 µM
- IC50 (MRC5): 3.61 µM
- IC50 [10]: > 10 µM
- IC50 [11]: > 10 µM
- IC50 [1]: 4.02 µM
- MDS (A-375 [12]): 29.2
- IC50 (Casein kinase II): > 10 µM
- IC50 [2]: 0.063 µM
- MDS (A-375 [13]): 24
- IC50 (HASMC): 3.23 µM
- IC50 [4]: 0.0631 µM
- IC50 (A-375 [5]): 6.08 µM
- IC50 [6]: > 10 µM
- IC50 [7]: > 10 µM
- IC50 [14]: > 10 µM
- IC50 (HUVEC [8]): 0.063 µM
- IC50 (HUVEC [9]): 1.17 µM
- IC50 (Insulin receptor): > 10 µM
- IC50 (HeLa): 5.56 µM
- IC50 (HCT-116): > 10 µM

SMILES: CN(C)c1ccc(C(=O)Nc2cncc(-c3cncc(Nc4cccc(Cl)c4)n3)c2)cc1
- IC50 [10]: > 10 µM
- IC50 [2]: > 10 µM

SMILES: OCCCNc1cncc(-c2cncc(Nc3cccc(Cl)c3)n2)c1
- IC50 (MRC5): 6.6 µM
- IC50 [10]: > 10 µM
- IC50 [11]: > 10 µM
- IC50 ([1]; read-out: IC50): 0.478 µM
- IC50 (HASMC): 3.87 µM
- IC50 (A-375 [5]): > 10 µM
- IC50 [6]: > 10 µM
- IC50 (HUVEC [8]): 0.164 µM
- IC50 (HUVEC [9]): 1.68 µM
- IC50 (Casein kinase I): > 10 µM
- IC50 (HeLa): > 10 µM
- IC50 (HCT-116): > 10 µM

SMILES: CN(C)CCNc1cncc(-c2cncc(Nc3cccc(Cl)c3)n2)c1
- IC50 (CaM kinase II): > 10 µM
- IC50 (MRC5): 2.91 µM
- IC50 [10]: > 10 µM
- IC50 [11]: 3.96 µM
- IC50 [1]: > 10 µM
- MDS (A-375 [12]): 28.9
- IC50 (Casein kinase II): > 10 µM
- IC50 [2]: 0.105 µM
- MDS (A-375 [13]): 22.4
- IC50 [3]: > 10 µM
- IC50 (HASMC): 2.77 µM
- IC50 [4]: 0.105 µM
- IC50 (A-375 [5]): 3.72 µM
- IC50 [6]: > 10 µM
- IC50 [7]: > 10 µM
- IC50 [14]: > 10 µM
- IC50 (HUVEC [8]): 0.059 µM
- IC50 (HUVEC [9]): 0.877 µM
- IC50 [15]: > 10 µM
- IC50 (Insulin receptor): > 10 µM
- IC50 (Casein kinase I): > 10 µM
- IC50 (HeLa): > 10 µM
- IC50 (HCT-116): 8.58 µM

SMILES: Nc1ncc(NCCCO)cc1-c1cncc(Nc2cccc(Cl)c2)n1
- IC50 [10]: > 10 µM
- IC50 [2]: 1.36 µM
- IC50 [4]: 1.35 µM

SMILES: Nc1cncc(-c2cncc(Nc3cccc(Cl)c3)n2)c1
- IC50 [10]: > 10 µM
- IC50 [2]: 1.16 µM
- IC50 [4]: 1.15 µM

SMILES: CN(C)CCNC(=O)c1cncc(-c2cncc(Nc3cccc(Cl)c3)n2)c1
- IC50 [10]: 3.69 µM
- IC50 [2]: 4.3 µM
- IC50 [4]: 4.27 µM

Further lines, with some results ahead:

- IC50 [1]: 0.318 µM
- IC50 (Casein kinase II): > 10 µM
- IC50 [2]: 0.076 µM
- IC50 [4]: 0.0759 µM
- IC50 (A-375 [5]): 2.96 µM
- IC50 [6]: > 10 µM
- IC50 [7]: > 10 µM
- IC50 (Insulin receptor): > 10 µM
- IC50 (Casein kinase I): > 10 µM
- IC50 (HeLa): 3.06 µM
- IC50 (HCT-116): 5.05 µM
SMILES: Clc1cccc(Nc2cncc(-c3cncc(NCCCc4cccnc4)c3)n2)c1
- IC50 (MRC5): 3.38 µM
- IC50 [3]: 0.876 µM
- IC50 (HASMC): 6.15 µM
- IC50 (HUVEC [8]): 0.086 µM
- IC50 (HUVEC [9]): 1.67 µM

- IC50 [10]: > 10 µM
- IC50 [2]: 0.391 µM
- IC50 [4]: 0.389 µM
SMILES: Clc1cccc(Nc2cncc(-c3cncc(NCC4CCOCC4)c3)n2)c1

- IC50 [10]: > 10 µM
- IC50 [2]: 0.275 µM
- IC50 [4]: 0.275 µM
SMILES: OCCNc1cncc(-c2cncc(Nc3cccc(Cl)c3)n2)c1

- IC50 (CaM kinase II): > 10 µM
- IC50 [10]: > 10 µM
- IC50 [1]: 0.606 µM
- IC50 (Casein kinase II): 8.1 µM
- IC50 [2]: 0.094 µM
- IC50 [4]: 0.0933 µM
- IC50 (A-375 [5]): 2.84 µM
- IC50 [6]: > 10 µM
- IC50 [7]: > 10 µM
- IC50 (Insulin receptor): > 10 µM
- IC50 (Casein kinase I): 5.6 µM
- IC50 (HeLa): 3.5 µM
- IC50 (HCT-116): 5.24 µM
SMILES: Clc1cccc(Nc2cncc(-c3cncc(NCCCn4cccn4)c3)n2)c1
- IC50 (MRC5): 3.61 µM
- IC50 (HASMC): 3 µM
- IC50 (HUVEC [8]): 0.12 µM
- IC50 (HUVEC [9]): 1.39 µM

- IC50 [10]: > 10 µM
- IC50 [2]: 0.135 µM
- IC50 [4]: 0.135 µM
SMILES: CN(C)CCCNc1cncc(-c2cncc(Nc3cccc(Cl)c3)n2)c1

- IC50 [10]: > 10 µM
- IC50 [2]: 0.123 µM
- IC50 [4]: 0.123 µM
SMILES: CN1CCN(CCCNc2cncc(-c3cncc(Nc4cccc(Cl)c4)n3)c2)CC1

- IC50 [10]: > 10 µM
- IC50 [2]: 0.189 µM
- IC50 [4]: 0.191 µM
SMILES: Clc1ccc(Nc2cncc(-c3cncc(NCCCc4ccncc4)c3)n2)cc1Cl
